Assay outcomes deposited in PubChem BioAssay by The Scripps Research Institute Molecular Screening Center.
core dimer inh = HCV core protein dimerization inhibition. 300,000 tested, 0.33% active. TR-FRET GST/Flag-core106 dimerization, 1536-well. AID 1899. inhibition, % at 5 µM;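 active means inhibition above the mean of all tested compounds plus 3 SD, set per screening campaign, cut at about 45% in these data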
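assay system = GST-tagged and Flag-tagged HCV core protein residues 1-106 | controls = unlabelled core106 and no-GST-core106 wells | incubation = compound-protein-antibody incubation 4 h at 22.5 °C | probe or stimulus = Eu donor and XL665 acceptor anti-tag antibodies | read-out = % inhibition based on acceptor/donor emission ratio | signal = TR-FRET 671 and 617 nm emission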
PP5 primary = PP5 (human) phosphatase inhibition | P53041 | purified PP5c, OMFP substrate fluorescence | inhibition, % at 6.7 µM | 320,000 tested, 0.18% active;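 active means inhibition above the campaign's mean inhibition across all tested compounds plus 3 SD, cut at about 9.5% in these data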
PP1 counter = blocks human PP1-alpha phosphatase, a PP5 counter-screen. P62136. purified PP1alpha, OMFP fluorescence. inhibition, % at 6.7 µM. 320,000 tested, 0.9% active. AID 2235;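 active means inhibition above the mean inhibition of all tested compounds plus 3 SD, computed separately for each screening campaign, cut at about 15% in these data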
ZTA DNA inh = ZTA (EBV) inhibition in EBNA-1 counter-screen | 320,000 tested, 0.15% active | ZTA-DNA binding, fluorescence polarization | inhibition, % at 11 µM; in the data active means inhibition above about 33%
Target sequence (P03206 whole entry, looked up): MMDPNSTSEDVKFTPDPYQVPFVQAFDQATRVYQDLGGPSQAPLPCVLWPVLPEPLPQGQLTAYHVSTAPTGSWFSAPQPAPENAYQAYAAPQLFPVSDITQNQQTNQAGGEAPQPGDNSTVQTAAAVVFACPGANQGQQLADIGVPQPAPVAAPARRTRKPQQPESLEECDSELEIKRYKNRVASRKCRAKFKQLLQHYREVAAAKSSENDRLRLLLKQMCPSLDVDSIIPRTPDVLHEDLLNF
EBNA-1 inh = blocks EBNA-1 binding to DNA. EBNA-1 DNA binding, fluorescence polarization. 300,000 tested, 0.34% active. inhibition, % at 14.8 µM. AID 1950; in the data active means inhibition above about 28%
EBNA-1 inh conf = EBNA-1 (EBV) inhibition, confirmation. Recombinant EBNA-1 DBD, Cy5-DNA fluorescence polarization. 830 tested, 35% active. inhibition, % at 14.8 µM. shares compounds with EBNA-1 inh;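 active means mean inhibition across replicates above a set limit taken from the earlier primary screen, cut at about 28% in these data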
ZTA counter trip = ZTA (EBV) inhibition, triplicate counter-screen. inhibition, % at 11.1 µM. shares compounds with EBNA-1 inh. AID 2328. Zta-ZRE DNA binding, Cy5 fluorescence polarization. 830 tested, under 10 active;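 active means mean inhibition over triplicates above a set limit taken from the primary EBNA-1 screen, cut at about 37% in these data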;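 further: purified full length Zta protein with Cy5 labeled ZRE DNA probe; inhibitors lower polarization by freeing the labeled DNA probe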
Of the large screens only hits and unclear results are named; the others gave an inactive call (follow-up assays come after a bar, where shown). In the library only some 1.7% were active in any assay of this set; here they are far more common.

CC(C)OCCCNC(=O)Cn1nc(-c2ccccc2)ccc1=O	none
CC1=C(C(=O)Nc2ccccc2C)C(c2ccc(C)o2)n2c(s/c(=C/c3ccccc3)c2=O)=N1 (stereo not given)	core dimer inh 48
CCCCCNC(=O)c1c[nH]c2ccc(S(=O)(=O)N3CCC4(CC3)OCCO4)cc2c1=O	EBNA-1 inh 29 | EBNA-1 inh conf inactive | ZTA counter trip inactive
C#CCNC(=O)C1=C[C@H](c2csc3ccccc23)C[C@H](OCCCCO)O1	none
O=c1[nH]c(C2CCN(S(=O)(=O)c3ccc4c(c3)OCCO4)CC2)nc2c1nnn2Cc1c(F)cccc1Cl	PP1 counter 16.9
O=C(NCc1ccc2c(c1)OCO2)C1CCC(CNS(=O)(=O)c2ccc(Cl)cc2)CC1 (stereo not given)	EBNA-1 inh 30 | EBNA-1 inh conf 63 | ZTA counter trip inactive
Cc1cc(C)c2c(-n3cccc3)c(C(=O)NNS(=O)(=O)c3ccccc3)sc2n1	none
Cc1cc(N2CCOCC2)ccc1/C=C1\NC(=O)N(CC(=O)Nc2ccccc2C)C1=O	EBNA-1 inh 42 | EBNA-1 inh conf inactive | ZTA counter trip inactive
O=C(O)c1ccc(C2Nc3ccccc3C(=O)N2Cc2ccccc2)cc1 (stereo not given)	none
Cc1cc(SCC(=O)c2cccs2)nc2ccccc12	none
CC(=O)Nc1ccc(NC(=O)c2cccc(-c3cc4ccccc4oc3=O)c2)cc1	none
COc1ccccc1/C=C/C(=O)OCC(=O)c1c(N)n(C)c(=O)n(C)c1=O	EBNA-1 inh 48 | EBNA-1 inh conf inactive | ZTA counter trip inactive
Cc1nn(-c2ccccc2)c(C)c1NC(=O)COC(=O)CCc1ccccc1	none
N#Cc1c(-c2cccnc2)cc(-c2ccccc2)nc1N	none
O=C1C2N=NN(CC(=O)N3N=C(c4ccccc4)CC3c3ccc([N+](=O)[O-])cc3)C2C(=O)N1c1ccccc1 (stereo not given)	PP1 counter 16.4
Cc1ccc(Cn2nnc3c(=O)[nH]c(C4CCN(S(=O)(=O)c5ccc(F)cc5)CC4)nc32)cc1	none
COc1ccc(Cn2cccc(NC(=O)Nc3cccc(C#N)c3)c2=O)cc1	EBNA-1 inh 106 | EBNA-1 inh conf 117 | ZTA counter trip inactive
COc1cc(C2C(C#N)=C(N)N(c3sc4c(c3C#N)CCCC4)C3=C2C(=O)CC(C)(C)C3)cc(OC)c1OC (stereo not given)	EBNA-1 inh 108 | EBNA-1 inh conf 36 | ZTA counter trip inactive
Cc1cc(C(=O)N/N=C/c2cc(N=Nc3ccccc3)ccc2O)n[nH]1	PP1 counter 15, EBNA-1 inh 75 | EBNA-1 inh conf inactive | ZTA counter trip 38
CCCCC1=CC2=CC(=O)C(C)(OC(=O)CC)C(=O)C2=CN1CCc1ccc(Br)cc1 (stereo not given)	none
CC1=CC(=C(C#N)C#N)C=C(C)N1CCN1CCN(C(=O)Nc2ccc(Cl)c(Cl)c2)CC1	EBNA-1 inh 76 | EBNA-1 inh conf 65 | ZTA counter trip inactive
C=CCOC(=O)C1=C(C)NC(C)=C(C(=O)OCC=C)C1c1cn(-c2ccccc2)nc1-c1ccco1	EBNA-1 inh 53 | EBNA-1 inh conf inactive | ZTA counter trip inactive
O=C(OCCCOC(=O)c1ccc([N+](=O)[O-])o1)c1ccc([N+](=O)[O-])o1	none
CC1CN(C(=O)COC(=O)Cc2ccc(Cl)cc2)CC(C)O1 (stereo not given)	none (no result: core dimer inh, EBNA-1 inh)
O=C(CSc1nc2c(c(=O)n1-c1ccc(Br)cc1)SCC2)Nc1nccs1	EBNA-1 inh 32
CCCCn1c(N)c(N(CCC(C)C)C(=O)c2cc(-c3ccco3)nc3ccccc23)c(=O)[nH]c1=O	core dimer inh 49, EBNA-1 inh 51 | EBNA-1 inh conf inactive | ZTA counter trip inactive
CCCCC(CC)COC(=O)CCCCC(=O)OCC(CC)CCCC (stereo not given)	none (no result: core dimer inh, EBNA-1 inh)
Cc1ccc(/C(N)=N/OC(=O)c2ccc3ccccc3c2)cc1	EBNA-1 inh 31 | EBNA-1 inh conf 42 | ZTA counter trip inactive
Cc1ccc(CN(C(=O)Cn2nnc3ccccc32)C(C(=O)NCc2ccco2)c2cccs2)cc1 (stereo not given)	PP1 counter 17
O=c1[nH]c(C2CCN(S(=O)(=O)c3ccc4c(c3)OCCO4)CC2)nc2c1nnn2Cc1ccccc1F	none
